Screening data as filed in PubChem BioAssay.
This is a sample that favours compounds with a hit; in the whole collection about 1.5% have one here.
MsrA inhibitor: bovine MsrA enzyme inhibitors, primary screen, biochemical, absorbance, HTS; purified bovine MsrA, absorbance read-out; inhibition, % at 15.5 µM; 0.75% of 360,000 active; AID 651718, 2012; in the data active = inhibition above about 4.5%
proCasp3 act: activators of human procaspase-3 D3A mutant, primary screen, biochemical, absorbance, PC-3 D3A mutant, single concentration | recombinant procaspase-3 D3A, Ac-DEVD-pNA absorbance 405 nm | activation, % at 8.5 µM | 0.11% of 330,000 active | Caspase-3 (Homo sapiens), P42574;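 active = activation above the mean of all tested compounds plus 3 SD, cut at about 21% in these data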
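Compound: 8.5 µM single point, 0.8% DMSO / Material: Autoprocessing-dead procaspase-3 D3A mutant enzyme / Timing: 1 h preincubation plus 2 h reaction at 25 °C / Medium: Zinc-free HEPES/NaCl buffer with 0.01% Triton X-100 at pH 7.4 / Technique: 405 nm absorbance of p-nitroaniline, reads at 0 and 120 min / Repeats: one well per compound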
Tb MetRS inh: T. brucei MetRS inhibitors, primary screen, biochemical, luminescence; methionyl-tRNA synthetase (Trypanosoma brucei brucei); purified T. brucei MetRS, ATP depletion, Kinase-Glo luminescence; inhibition, % at 11.9 µM; 0.4% of 360,000 active;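 active = inhibition above a per-plate cutoff of the control wells' mean inhibition plus 3 SD, cut at about 5.5% in these data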
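Dosing: 11.9 µM compound single dose, 0.9% DMSO; Assay system: purified T. brucei MetRS enzyme; Measured by: Kinase-Glo luciferase luminescence reporting remaining unconsumed ATP; Schedule: 15 min plus 2 h at 25 °C.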
procasp7 counter: procaspase-7 activators, primary screen, counter-screen for procaspase-3 activator project, biochemical, absorbance, HTS, human; Caspase-7 (Homo sapiens), P55210; recombinant procaspase-7, Ac-DEVD-pNA absorbance 405 nm; D23A/D198A/D206A triple mutant, cannot self-cleave; scale: DMSO 0, 5 µM enzyme 100; activation, % at 8.5 µM; 0.093% of 330,000 active; AID 463210, 2010;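 active = percent activation above the screen-wide mean plus 3 SD, cut at about 25% in these data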
Target sequence (P55210 whole entry D23A/D198A/D206A): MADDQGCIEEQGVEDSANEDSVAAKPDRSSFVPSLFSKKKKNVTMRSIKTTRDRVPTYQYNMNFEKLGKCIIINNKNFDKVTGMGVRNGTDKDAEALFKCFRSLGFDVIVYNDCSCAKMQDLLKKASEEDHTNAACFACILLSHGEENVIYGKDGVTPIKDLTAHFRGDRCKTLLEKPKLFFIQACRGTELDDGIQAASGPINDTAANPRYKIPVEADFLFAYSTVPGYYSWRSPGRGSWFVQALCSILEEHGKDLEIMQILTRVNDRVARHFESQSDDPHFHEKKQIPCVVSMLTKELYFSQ
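Test system: Procaspase-7 triple mutant (PC-7 D3A). Also added: Ac-DEVD-pNA substrate, 400 µM as added. Schedule: 1 h enzyme–compound preincubation and 2 h substrate reaction, both 25 °C. Signal: p-Nitroaniline absorbance at 405 nm, read at 0 and 120 min. Control set: low DMSO alone, high DMSO plus 5 µM PC-7.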
bovine MsrA act: bovine MsrA enzyme activators, primary screen, biochemical, absorbance, HTS; activation, % at 10.6 µM; purified bovine MsrA, absorbance read-out; 0.3% of 360,000 active; Methionine sulfoxide reductase A (Bos taurus); in the data active = activation above about 7.5%
MsrA activ conf: bovine MsrA activators, retest, confirmation, biochemical, absorbance, HTS. shares compounds with bovine MsrA act. purified bovine MsrA, absorbance read-out. activation, % at 10.6 µM. 12% of 1,000 active; in the data active = activation above about 4%;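 note: enzyme coupled to thioredoxin and thioredoxin reductase with NADPH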
Large screens that a line does not name were inactive (follow-up assays come after a bar, where shown).

CC(C)C[C@H]1CNC(=O)C(=O)N1C[C@@H]1CCCN1C[C@H](Cc1ccccc1)N1C[C@H](Cc2ccccc2)N(CC2CCCCC2)C(=O)C1=O	bovine MsrA act 7.9 (no result: proCasp3 act, procasp7 counter) | MsrA activ conf inactive
O=C(CSc1ccc(Cl)cc1)NN=C1CCCCCC1	bovine MsrA act 9.0 | MsrA activ conf inactive
CCOc1ccc(N2C(=O)CC(Sc3ncccn3)C2=O)cc1 (centres undefined)	none
COC(=O)[C@]12C[C@H](CC(=O)N3CCC(c4ccccc4)CC3)C(=O)N(CCC3=CCCCC3)C1=C[C@H](COCc1ccccc1)O[C@@H]2C	none (no result: proCasp3 act, Tb MetRS inh, procasp7 counter, bovine MsrA act)
CC1CCc2cc(F)ccc2N1C(=O)c1cccs1 (centres undefined)	none
Cc1ccc(S(=O)(=O)N2CCC(C(=O)OCC(=O)N3CCc4ccccc43)CC2)cc1	bovine MsrA act 8.4 | MsrA activ conf inactive
CCCn1c(N)c(N(CCOC)C(=O)c2ccc(N3CCCC3=O)cc2)c(=O)[nH]c1=O	bovine MsrA act 7.9 | MsrA activ conf inactive
c1cc(SSc2ccncc2)ccn1	bovine MsrA act 10.2 | MsrA activ conf inactive
COc1ccc(C(c2c(C)n(C)n(-c3ccccc3)c2=O)c2c(C)n(C)n(-c3ccccc3)c2=O)c(OC)c1OC	none
CN(C)S(=O)(=O)c1ccc(Cl)c(NC(=O)COC(=O)CNC(=O)c2ccco2)c1	none
Cc1ccc(C(=O)Nc2cccc(C(=O)N3CCOCC3)c2)cc1Cl	bovine MsrA act 20.6 | MsrA activ conf inactive
CN(Cc1ccccc1)C(=O)c1csc([C@@H]2O[C@H](CO)[C@H](O)[C@H](O)[C@H]2O)n1	bovine MsrA act 13.5 (no result: proCasp3 act, procasp7 counter) | MsrA activ conf inactive
CN(CCN1CCc2ccccc2C1)Cc1nc(Cc2ccccc2F)no1	bovine MsrA act 15 (no result: proCasp3 act, procasp7 counter) | MsrA activ conf inactive
CC(C)CCN1CCC(CN2C(=O)C(=O)NC[C@@H]2CC(C)C)CC1	bovine MsrA act 12 (no result: proCasp3 act, procasp7 counter) | MsrA activ conf inactive
O=C1NC(c2ccc(Br)cc2)c2c(-c3ccccc3)n[nH]c21 (centres undefined)	none (no result: proCasp3 act, Tb MetRS inh, procasp7 counter, bovine MsrA act)
Nc1[nH]c(C(=O)c2ccccc2)c(-c2cccc(C(F)(F)F)c2)c1C(=O)c1c[nH]c2ccccc12	none (no result: proCasp3 act, Tb MetRS inh, procasp7 counter, bovine MsrA act)
Cc1[nH]n(-c2ccccc2)c(=O)c1C(C[N+](=O)[O-])c1ccccc1Cl (centres undefined)	none
CC1CN(c2oc(-c3cccs3)nc2C#N)CC(C)O1 (centres undefined)	none
Cc1ccc(N=Nc2cc(C)ccc2O)c(C)c1	bovine MsrA act 10 (no result: proCasp3 act, procasp7 counter) | MsrA activ conf inactive
Cc1ccc(S(=O)(=O)Nc2cccc3cccnc23)cc1	bovine MsrA act 11.1 | MsrA activ conf inactive
COC(=O)c1cccc(Nc2cc(C)n(-c3cccc(C(=O)OC)c3)c(=O)c2)c1	none (no result: proCasp3 act, Tb MetRS inh, procasp7 counter, bovine MsrA act)
Cn1ccsc1=NC(=O)c1ccc([N+](=O)[O-])o1	bovine MsrA act 8.8 | MsrA activ conf inactive
Cc1ccc(C)c(C(=O)OCC(=O)Nc2cccc(S(=O)(=O)NC3=NCCCCC3)c2)c1	none
COc1cccc(C2=Cc3ccc(F)cc3C(CC(C)=O)N2c2ccc(C#CC3(O)CCCCC3)cc2)c1 (centres undefined)	bovine MsrA act 8.1 (no result: proCasp3 act, procasp7 counter) | MsrA activ conf inactive
CCc1ccc(CN(C)Cc2nc(COc3ccccc3)no2)nc1	bovine MsrA act 7.9 | MsrA activ conf inactive
c1ccc(Sc2ccncc2)cc1	none (no result: proCasp3 act, procasp7 counter)
COc1ccccc1OCc1ccc(C(=O)Nc2ccccc2)cc1	bovine MsrA act 11.9 | MsrA activ conf inactive
CC1COc2ccccc2N1C(=O)c1ccc(Cl)cc1 (centres undefined)	bovine MsrA act 9.0 | MsrA activ conf inactive
CCOC(=O)C1=CCN(S(=O)(=O)c2ccccc2Br)C1c1ccc(Cl)cc1 (centres undefined)	none (no result: proCasp3 act, Tb MetRS inh, procasp7 counter, bovine MsrA act)
